{"source": "paper PMC5109833", "about": "(Journal of medicinal chemistry, 2015)", "key": {"[1]": {"system": "CCL26 (eotaxin-3) mRNA in Beas-2B cells", "experiment": "Inhibition of IL-13 stimulated CCL26", "assay_type": "cell-based, human", "settings": "IL-13, 100 nM", "summary_of_the_method": "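Beas-2B cells plated at 4 × 10^5 cells/well and held overnight in complete medium, then serum-starved 2 h. Pretreated with test compound 2 h, then stimulated with IL-13 overnight in serum-free medium. RNA extracted with Trizol and reverse transcribed. CCL26 quantified relative to β-actin by TaqMan real-time PCR.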"}, "[2]": {"system": "pSTAT6 (Tyr641) in Beas-2B cells", "settings": "IL-4 and IL-13 stimulated; cited from earlier work"}, "[3]": {"system": "pSTAT6 in CD4+ T lymphocytes", "assay_type": "cell-based", "settings": "primary mouse CD4+ T lymphocytes, Figure S2", "summary_of_the_method": "(§1)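 CD4+ T cells magnetically sorted from C57BL/6J mice. Activated on plate-bound anti-CD3 and/or anti-CD28 with IL-2 or IL-4 for 15 min. Lysed in kinase lysis buffer with protease inhibitors, 10 mM NaF and 1 mM Na3VO4. Protein equalised by Bradford, then immunoblotted for phospho-STAT5 Tyr694/STAT5 or phospho-STAT6 Tyr641/STAT6.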"}, "[4]": {"molecular_target": "T1, STAT6 (SH2 domain) (Homo sapiens, UniProt P42226)", "T1 sequence (P42226 517-632 limits assumed)": "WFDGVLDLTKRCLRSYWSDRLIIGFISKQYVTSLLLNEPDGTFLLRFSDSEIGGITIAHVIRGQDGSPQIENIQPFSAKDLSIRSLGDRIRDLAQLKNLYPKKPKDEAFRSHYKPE", "experiment": "Fluorescence polarization assay of affinity for STAT6", "assay_type": "binding"}, "[5]": {"system": "pSTAT5 in CD4+ T lymphocytes", "assay_type": "cell-based", "settings": "primary mouse CD4+ T lymphocytes", "summary_of_the_method": "as §1"}, "[6]": {"system": "pAkt in MDA-MB-468 cells", "experiment": "Inhibition of EGF-stimulated pAkt in MDA-MB-468 cells", "assay_type": "cell-based, human", "settings": "serum starved MDA-MB-468, EGF"}, "[7]": {"system": "Beas-2B cells", "experiment": "Beas-2B cell viability/proliferation, MTS assay, 72 h", "assay_type": "cell-based, human", "settings": "72 h exposure", "summary_of_the_method": "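Beas-2B cells seeded at 2000 cells/well. Test compound made as 10 mM DMSO stock, serially diluted in DMSO, and equal amounts of each dilution added. Incubation at 37 °C for 72 h. Medium then replaced with 1:5 MTS/PBS for a further 1 h. Viable cells estimated from optical density at 490 nm.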"}, "[8]": {"system": "pSTAT6 (Tyr641) in Beas-2B cells", "experiment": "Inhibition of STAT6 Tyr641 phosphorylation in intact Beas-2B cells", "assay_type": "cell-based, human", "settings": "for pSTAT6 inhibition potency (in words): IL-4, Figure 4B", "summary_of_the_method": "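Beas-2B cells seeded at 3.0 × 10^5 cells/well the day before. Prodrug added from DMSO stocks (5–10 μM stock) for 2 h, then IL-4 2 ng/mL for 1 h. Cells washed in cold PBS, lysed with PMSF, and protein measured by Lowry. 15–30 µg run on 10% SDS-PAGE and probed for pSTAT6 Tyr641 with ECL detection, then stripped and reprobed for total STAT6. Bands quantified densitometrically.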"}}, "note": "Like-named read-outs stand apart in the source and are kept apart here. Peptide text beside a SMILES is read from it.", "data": [{"smiles": "CC(C)(C)C(=O)OCOP(=O)(OCOC(=O)C(C)(C)C)C(F)(F)c1ccc(/C=C/C(=O)N[C@H](C(=O)N2CCC[C@H]2C(=O)N(c2ccccc2)c2ccc(I)cc2)C(C)(C)C)cc1", "note": "[compound 17]", "values": [{"measurement": "inhibition of CCL26 mRNA expression at 100 nM", "setting": "[1]", "value": "> 50", "unit": "%"}, {"measurement": "concentration giving significant inhibition of pSTAT6", "setting": "[2]", "value": "≥ 1", "unit": "µM"}, {"measurement": "inhibition of IL-4 stimulated pSTAT6", "setting": "[3]", "value": "relatively weak"}]}, {"smiles": "CC(C)(C)[C@H](NC(=O)/C=C/c1ccc(OP(=O)(O)O)cc1)C(=O)N1CCC[C@H]1C(=O)N(c1ccccc1)c1ccc(I)cc1", "note": "[18a]", "values": [{"measurement": "IC50", "setting": "[4]", "value": 40, "unit": "nM"}]}, {"smiles": "CC(C)(C)C(=O)OCOP(=O)(OCOC(=O)C(C)(C)C)C(F)(F)c1ccc(/C=C/C(=O)N[C@H](C(=O)N2CCC[C@H]2C(=O)Nc2ccccc2)C(C)(C)C)cc1", "note": "[compound 30]", "values": [{"measurement": "inhibition of IL-2 mediated STAT5 phosphorylation", "setting": "[5]", "value": "not an inhibitor of pSTAT5"}, {"measurement": "lowest concentration with potent inhibition of pAkt", "setting": "[6]", "value": 100, "unit": "nM"}, {"measurement": "cell viability (in words)", "setting": "[7]", "value": "the fraction of viable cells paralleled pSTAT6 inhibition"}, {"measurement": "loss of pSTAT6 inhibition potency relative to 29", "setting": "[8]; IL-4", "value": "approximately 25 fold"}]}, {"smiles": "C/C(=C\\C(=O)N[C@H](C(=O)N1CCCC1/C=C/CCc1ccccc1)C(C)(C)C)c1ccc(OP(=O)(O)O)cc1", "note": "(stereo partly drawn) [compound 25]", "values": [{"measurement": "IC50", "setting": "[4]", "value": 500, "unit": "nM"}]}, {"smiles": "C/C(=C\\C(=O)N[C@H](C(=O)N1CCC[C@H]1C(=O)N(C)c1ccccc1)C(C)(C)C)c1ccc(C(F)(F)P(=O)(OCOC(=O)C(C)(C)C)OCOC(=O)C(C)(C)C)cc1", "note": "[compound 31]", "values": [{"measurement": "inhibition of IL-2 mediated STAT5 phosphorylation", "setting": "[5]", "value": "robust inhibition"}, {"measurement": "inhibition of CCL26 mRNA expression at 100 nM", "setting": "[1]", "value": "> 50", "unit": "%"}, {"measurement": "inhibition of pAkt at 5 µM", "setting": "[6]", "value": "mild inhibition"}, {"measurement": "cell viability (in words)", "setting": "[7]", "value": "nearly identical to that of 29"}, {"measurement": "pSTAT6 inhibition potency (in words)", "setting": "[8]", "value": "retains potency"}]}, {"smiles": "C/C(=C\\C(=O)N[C@H](C(=O)N1CCC[C@H]1C(=O)N(C)C1CCCCC1)C(C)(C)C)c1ccc(C(F)(F)P(=O)(OCOC(=O)C(C)(C)C)OCOC(=O)C(C)(C)C)cc1", "note": "[compound 32]", "values": [{"measurement": "inhibition of IL-2 mediated STAT5 phosphorylation", "setting": "[5]", "value": "robust inhibition"}, {"measurement": "cell viability (in words)", "setting": "[7]", "value": "nearly identical to that of 29"}, {"measurement": "pSTAT6 inhibition potency (in words)", "setting": "[8]", "value": "high potency"}]}, {"smiles": "CC(C)(C)C(=O)OCOP(=O)(OCOC(=O)C(C)(C)C)C(F)(F)c1ccc(/C=C/C(=O)N[C@H](C(=O)N2CCC[C@H]2C(=O)N(c2ccccc2)c2ccccc2)C(C)(C)C)cc1", "note": "[compound 28]", "values": [{"measurement": "inhibition of IL-2 mediated STAT5 phosphorylation", "setting": "[5]", "value": "robust inhibition"}, {"measurement": "effect on cell viability at concentrations ≤1 µM", "setting": "[7]", "value": "did not affect viability"}, {"measurement": "concentration giving complete inhibition of pSTAT6", "setting": "[8]; prodrug 2 h, IL-4 1 h", "value": 500, "unit": "nM"}, {"measurement": "concentration giving significant inhibition of pSTAT6", "setting": "[8]; prodrug 2 h, IL-4 1 h", "value": 100, "unit": "nM"}]}, {"smiles": "CC[C@H](C)[C@H](NC(=O)[C@H](CC(C)C)NC(=O)[C@H](CC(=O)O)NC(=O)[C@H](CCC(N)=O)NC(=O)[C@H](Cc1ccccc1)NC(=O)[C@@H]1CCCN1C(=O)[C@H](CCCCN)NC(=O)[C@H](Cc1ccc(OP(=O)(O)O)cc1)NC(C)=O)C(N)=O", "note": "[compound 1, Ac-pTyr-Lys-Pro-Phe-Gln-Asp-Leu-Ile-NH2] (HELM PEPTIDE1{[ac].[O=C([C@H](Cc1ccc(OP(=O)(O)O)cc1)N[*:1])[*:2]].K.P.F.Q.D.L.I.[am]}$$$$V2.0)", "values": [{"measurement": "IC50", "setting": "[4]", "value": 2000, "unit": "nM"}]}, {"smiles": "CN(C(=O)[C@@H]1CCCN1C(=O)[C@@H](NC(=O)/C=C/c1ccc(C(F)(F)P(=O)(OCOC(=O)C(C)(C)C)OCOC(=O)C(C)(C)C)cc1)C(C)(C)C)c1ccccc1", "note": "[compound 29]", "values": [{"measurement": "inhibition of IL-2 mediated STAT5 phosphorylation", "setting": "[5]", "value": "robust inhibition"}, {"measurement": "inhibition of pAkt at 5 µM", "setting": "[6]", "value": "mild inhibition"}, {"measurement": "effect on cell viability at concentrations ≤1 µM", "setting": "[7]", "value": "did not affect viability"}, {"measurement": "concentration giving nearly complete inhibition of pSTAT6", "setting": "[8]; prodrug 2 h, IL-4 1 h", "value": 100, "unit": "nM"}, {"measurement": "concentration giving significant inhibition of pSTAT6", "setting": "[8]; prodrug 2 h, IL-4 1 h", "value": 50, "unit": "nM"}]}]}
